Results taken from ChEMBL document CHEMBL1138614, “Synthesis and antibacterial activities of novel oxazolidinones having spiro[2,4]heptane moieties” (2009).
In brackets after ≈: the same amount, converted by molar mass.

Legend:
Assay type in all cases: functional
Enterococcus [1] = assay: Antibacterial activity against vancomycin-resistant Enterococcus 2 after 18 to 20 hrs by agar dilution method
Summary of the method: (§1)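 Agar dilution MIC on test agar. Bacteria grown overnight in tryptosoy broth, diluted in the same broth to about 10⁶ cells/mL, then applied with an inoculating device onto agar holding serial twofold dilutions of compound. Plates incubated at 37 °C for 18–20 h. MIC taken as the lowest concentration visibly inhibiting growth, in µg/ml.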

Streptococcus agalactiae = assay: Antibacterial activity against Streptococcus agalactiae ATCC 2901 after 18 to 20 hrs by agar dilution method
Summary of the method: (§2)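 Agar dilution: bacteria grown overnight in tryptosoy broth and diluted in the same broth to about 10⁶ cells/mL. A multipoint inoculating device spotted them onto test agar carrying serial twofold dilutions of compound. Plates were held at 37 °C for 18–20 h. MIC (µg/ml) was read as the lowest concentration giving visible inhibition of growth.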

Enterococcus [2] = assay: Antibacterial activity against vancomycin-resistant Enterococcus 3 after 18 to 20 hrs by agar dilution method; summary of the method: as §1
Enterococcus faecium [3] = assay: Antibacterial activity against Enterococcus faecium C803 after 18 to 20 hrs by agar dilution method; summary of the method: as §1
Enterococcus faecalis [4] = assay: Antibacterial activity against vancomycin-resistant Enterococcus faecalis after 18 to 20 hrs by agar dilution method; summary of the method: as §1
Streptococcus pyogenes = assay: Antibacterial activity against Streptococcus pyogenes ATCC 8736 after 18 to 20 hrs by agar dilution method; summary of the method: as §2
Enterococcus [5] = assay: Antibacterial activity against vancomycin-resistant Enterococcus 5 after 18 to 20 hrs by agar dilution method; summary of the method: as §1
Streptococcus pneumoniae = assay: Antibacterial activity against Streptococcus pneumoniae C402 after 18 to 20 hrs by agar dilution method; summary of the method: as §2
Staphylococcus aureus [6] = assay: Antibacterial activity against Staphylococcus aureus C463 after 18 to 20 hrs by agar dilution method; summary of the method: as §1
Haemophilus influenzae = assay: Antibacterial activity against Haemophilus influenzae after 18 to 20 hrs by agar dilution method; summary of the method: as §2
Staphylococcus aureus [7] = assay: Antibacterial activity against methicillin-resistant Staphylococcus aureus after 18 to 20 hrs by agar dilution method; summary of the method: as §1
Enterococcus [8] = assay: Antibacterial activity against vancomycin-resistant Enterococcus 6 after 18 to 20 hrs by agar dilution method; summary of the method: as §1
Enterococcus faecalis [9] = assay: Antibacterial activity against Enterococcus faecalis C474 after 18 to 20 hrs by agar dilution method; summary of the method: as §2
Enterococcus faecium [10] = assay: Antibacterial activity against vancomycin-resistant Enterococcus faecium after 18 to 20 hrs by agar dilution method; summary of the method: as §1
Enterococcus [11] = assay: Antibacterial activity against vancomycin-resistant Enterococcus 1 after 18 to 20 hrs by agar dilution method; summary of the method: as §1
Staphylococcus = assay: Antibacterial activity against Coagulase negative Staphylococcus after 18 to 20 hrs by agar dilution method; summary of the method: as §2
Enterococcus [12] = assay: Antibacterial activity against vancomycin-resistant Enterococcus 4 after 18 to 20 hrs by agar dilution method; summary of the method: as §1

Row | Structure (SMILES) | MIC (Enterococcus [1]) | MIC (Streptococcus agalactiae) | MIC (Enterococcus [2]) | MIC (Enterococcus faecium [3]) | MIC (Enterococcus faecalis [4]) | MIC (Streptococcus pyogenes) | MIC (Enterococcus [5]) | MIC (Streptococcus pneumoniae) | MIC (Staphylococcus aureus [6]) | MIC (Haemophilus influenzae) | MIC (Staphylococcus aureus [7]) | MIC (Enterococcus [8]) | MIC (Enterococcus faecalis [9]) | MIC (Enterococcus faecium [10]) | MIC (Enterococcus [11]) | MIC (Staphylococcus) | MIC (Enterococcus [12])
1 | CC(=O)NC[C@H]1CN(c2ccc(N3CC(O)C4(CC4)C3)c(F)c2)C(=O)O1 (stereo not given in full) | 6.25 µg/mL (≈ 17.2 µM) | 6.25 µg/mL (≈ 17.2 µM) | 6.25 µg/mL (≈ 17.2 µM) | 6.25 µg/mL (≈ 17.2 µM) | 6.25 µg/mL (≈ 17.2 µM) | 6.25 µg/mL (≈ 17.2 µM) | 6.25 µg/mL (≈ 17.2 µM) | 3.12 µg/mL (≈ 8.59 µM) | 12.5 µg/mL (≈ 34.4 µM) | 6.25 µg/mL (≈ 17.2 µM) | 6.25 µg/mL (≈ 17.2 µM) | 3.12 µg/mL (≈ 8.59 µM) | 12.5 µg/mL (≈ 34.4 µM) | 6.25 µg/mL (≈ 17.2 µM) | 3.12 µg/mL (≈ 8.59 µM) | 12.5 µg/mL (≈ 34.4 µM) | 6.25 µg/mL (≈ 17.2 µM)
2 | CC(=O)NC[C@H]1CN(c2ccc(N3CC(=O)C4(CC4)C3)c(F)c2)C(=O)O1 | 1.56 µg/mL (≈ 4.32 µM) | 1.56 µg/mL (≈ 4.32 µM) | 1.56 µg/mL (≈ 4.32 µM) | 1.56 µg/mL (≈ 4.32 µM) | 1.56 µg/mL (≈ 4.32 µM) | 3.12 µg/mL (≈ 8.63 µM) | 3.12 µg/mL (≈ 8.63 µM) | 0.78 µg/mL (≈ 2.16 µM) | 3.12 µg/mL (≈ 8.63 µM) | 1.56 µg/mL (≈ 4.32 µM) | 3.12 µg/mL (≈ 8.63 µM) | 1.56 µg/mL (≈ 4.32 µM) | 6.25 µg/mL (≈ 17.3 µM) | 1.56 µg/mL (≈ 4.32 µM) | 3.12 µg/mL (≈ 8.63 µM) | 3.12 µg/mL (≈ 8.63 µM) | 3.12 µg/mL (≈ 8.63 µM)
3 | CC(=O)NC[C@H]1CN(c2ccc(N3CC(F)C4(CC4)C3)c(F)c2)C(=O)O1 (stereo not given in full) | 1.56 µg/mL (≈ 4.27 µM) | 0.78 µg/mL (≈ 2.13 µM) | 3.12 µg/mL (≈ 8.54 µM) | 0.78 µg/mL (≈ 2.13 µM) | 1.56 µg/mL (≈ 4.27 µM) | 1.56 µg/mL (≈ 4.27 µM) | 0.78 µg/mL (≈ 2.13 µM) | 1.56 µg/mL (≈ 4.27 µM) | 3.12 µg/mL (≈ 8.54 µM) | 0.39 µg/mL (≈ 1.07 µM) | 0.78 µg/mL (≈ 2.13 µM) | 1.56 µg/mL (≈ 4.27 µM) | 1.56 µg/mL (≈ 4.27 µM) | 1.56 µg/mL (≈ 4.27 µM) | 1.56 µg/mL (≈ 4.27 µM) | 3.12 µg/mL (≈ 8.54 µM) | 0.78 µg/mL (≈ 2.13 µM)
4 | CO/N=C1\CN(c2ccc(N3C[C@H](CNC(C)=O)OC3=O)cc2F)CC12CC2 | 3.12 µg/mL (≈ 7.99 µM) | 6.25 µg/mL (≈ 16 µM) | 6.25 µg/mL (≈ 16 µM) | 6.25 µg/mL (≈ 16 µM) | 6.25 µg/mL (≈ 16 µM) | 6.25 µg/mL (≈ 16 µM) | 6.25 µg/mL (≈ 16 µM) | 3.12 µg/mL (≈ 7.99 µM) | 6.25 µg/mL (≈ 16 µM) | 6.25 µg/mL (≈ 16 µM) | 6.25 µg/mL (≈ 16 µM) | 6.25 µg/mL (≈ 16 µM) | 12.5 µg/mL (≈ 32 µM) | 6.25 µg/mL (≈ 16 µM) | 6.25 µg/mL (≈ 16 µM) | 12.5 µg/mL (≈ 32 µM) | 6.25 µg/mL (≈ 16 µM)
5 | CC(=O)NC[C@H]1CN(c2ccc(N3C/C(=N\N)C4(CC4)C3)c(F)c2)C(=O)O1 | 25 µg/mL (≈ 66.6 µM) | 25 µg/mL (≈ 66.6 µM) | 12.5 µg/mL (≈ 33.3 µM) | 25 µg/mL (≈ 66.6 µM) | 50 µg/mL (≈ 133 µM) | 12.5 µg/mL (≈ 33.3 µM) | 12.5 µg/mL (≈ 33.3 µM) | 25 µg/mL (≈ 66.6 µM) | 25 µg/mL (≈ 66.6 µM) | 25 µg/mL (≈ 66.6 µM) | 25 µg/mL (≈ 66.6 µM) | 25 µg/mL (≈ 66.6 µM) | 25 µg/mL (≈ 66.6 µM) | 25 µg/mL (≈ 66.6 µM) | 12.5 µg/mL (≈ 33.3 µM) | 12.5 µg/mL (≈ 33.3 µM) | 25 µg/mL (≈ 66.6 µM)
6 | CC(=O)NC[C@H]1CN(c2ccc(N3C/C(=N\O)C4(CC4)C3)c(F)c2)C(=O)O1 | 6.25 µg/mL (≈ 16.6 µM) | 6.25 µg/mL (≈ 16.6 µM) | 6.25 µg/mL (≈ 16.6 µM) | 12.5 µg/mL (≈ 33.2 µM) | 12.5 µg/mL (≈ 33.2 µM) | 6.25 µg/mL (≈ 16.6 µM) | 6.25 µg/mL (≈ 16.6 µM) | 12.5 µg/mL (≈ 33.2 µM) | 12.5 µg/mL (≈ 33.2 µM) | 12.5 µg/mL (≈ 33.2 µM) | 12.5 µg/mL (≈ 33.2 µM) | 12.5 µg/mL (≈ 33.2 µM) | 25 µg/mL (≈ 66.4 µM) | 12.5 µg/mL (≈ 33.2 µM) | 12.5 µg/mL (≈ 33.2 µM) | 25 µg/mL (≈ 66.4 µM) | 6.25 µg/mL (≈ 16.6 µM)
7 | CCO/N=C1\CN(c2ccc(N3C[C@H](CNC(C)=O)OC3=O)cc2F)CC12CC2 | 6.25 µg/mL (≈ 15.5 µM) | 12.5 µg/mL (≈ 30.9 µM) | 6.25 µg/mL (≈ 15.5 µM) | 12.5 µg/mL (≈ 30.9 µM) | 12.5 µg/mL (≈ 30.9 µM) | 12.5 µg/mL (≈ 30.9 µM) | 6.25 µg/mL (≈ 15.5 µM) | 12.5 µg/mL (≈ 30.9 µM) | 12.5 µg/mL (≈ 30.9 µM) | 12.5 µg/mL (≈ 30.9 µM) | 12.5 µg/mL (≈ 30.9 µM) | 6.25 µg/mL (≈ 15.5 µM) | 25 µg/mL (≈ 61.8 µM) | 12.5 µg/mL (≈ 30.9 µM) | 12.5 µg/mL (≈ 30.9 µM) | 12.5 µg/mL (≈ 30.9 µM) | 12.5 µg/mL (≈ 30.9 µM)
8 | CC(=O)NC[C@H]1CN(c2ccc(N3CC(N)C4(CC4)C3)c(F)c2)C(=O)O1 (stereo not given in full) | 6.25 µg/mL (≈ 17.2 µM) | 6.25 µg/mL (≈ 17.2 µM) | 6.25 µg/mL (≈ 17.2 µM) | 6.25 µg/mL (≈ 17.2 µM) | 12.5 µg/mL (≈ 34.5 µM) | 6.25 µg/mL (≈ 17.2 µM) | 6.25 µg/mL (≈ 17.2 µM) | 6.25 µg/mL (≈ 17.2 µM) | 6.25 µg/mL (≈ 17.2 µM) | 6.25 µg/mL (≈ 17.2 µM) | 6.25 µg/mL (≈ 17.2 µM) | 12.5 µg/mL (≈ 34.5 µM) | 6.25 µg/mL (≈ 17.2 µM) | 6.25 µg/mL (≈ 17.2 µM) | 12.5 µg/mL (≈ 34.5 µM) | 6.25 µg/mL (≈ 17.2 µM) | 6.25 µg/mL (≈ 17.2 µM)
9 | CC(=O)NC[C@H]1CN(c2ccc(N3CCOCC3)c(F)c2)C(=O)O1 [LINEZOLID] | 1.56 µg/mL (≈ 4.62 µM) | 1.56 µg/mL (≈ 4.62 µM) | 1.56 µg/mL (≈ 4.62 µM) | 1.56 µg/mL (≈ 4.62 µM) | 1.56 µg/mL (≈ 4.62 µM) | 1.56 µg/mL (≈ 4.62 µM) | 1.56 µg/mL (≈ 4.62 µM) | 0.78 µg/mL (≈ 2.31 µM) | 3.12 µg/mL (≈ 9.25 µM) | 1.56 µg/mL (≈ 4.62 µM) | 1.56 µg/mL (≈ 4.62 µM) | 1.56 µg/mL (≈ 4.62 µM) | 1.56 µg/mL (≈ 4.62 µM) | 1.56 µg/mL (≈ 4.62 µM) | 1.56 µg/mL (≈ 4.62 µM) | 3.12 µg/mL (≈ 9.25 µM) | 1.56 µg/mL (≈ 4.62 µM)
10 | CCCO/N=C1\CN(c2ccc(N3C[C@H](CNC(C)=O)OC3=O)cc2F)CC12CC2 | 12.5 µg/mL (≈ 29.9 µM) | 12.5 µg/mL (≈ 29.9 µM) | 12.5 µg/mL (≈ 29.9 µM) | 12.5 µg/mL (≈ 29.9 µM) | 25 µg/mL (≈ 59.7 µM) | 12.5 µg/mL (≈ 29.9 µM) | 12.5 µg/mL (≈ 29.9 µM) | 12.5 µg/mL (≈ 29.9 µM) | 25 µg/mL (≈ 59.7 µM) | 25 µg/mL (≈ 59.7 µM) | 12.5 µg/mL (≈ 29.9 µM) | 12.5 µg/mL (≈ 29.9 µM) | 25 µg/mL (≈ 59.7 µM) | 12.5 µg/mL (≈ 29.9 µM) | 12.5 µg/mL (≈ 29.9 µM) | 12.5 µg/mL (≈ 29.9 µM) | 12.5 µg/mL (≈ 29.9 µM)
